From ChEMBL document CHEMBL1143649, “New clerodane diterpenoids from Laetia procera (Poepp.) Eichler (Flacourtiaceae), with antiplasmodial and antileishmanial activities” (Bioorg Med Chem Lett, 2005)

Experiments:
MCF7 [1] = assay: Cytotoxic activity against human MCF-7 cells; type: cell-based
MCF7 [2] = assay: Ratio of cytotoxic activity against human MCF-7 cells to that of antiplasmodial activity against Plasmodium falciparum FcB1; type: functional
Procedure, shortened: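 Cytotoxic activity on the MCF7 human tumour line divided by antiplasmodial activity on P. falciparum FcB1.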

Plasmodium falciparum [3] = assay: Antiplasmodial activity for Plasmodium falciparum F32; type: functional
Procedure, shortened: (§1)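 Tested against P. falciparum strains FcB1 and F32, with chloroquine as the positive control. Values are means ± SD from independent experiments.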

Plasmodium falciparum [4] = assay: Antiplasmodial activity for Plasmodium falciparum FcB1; type: functional; procedure, shortened: as §1
Leishmania amazonensis [5] = assay: Antileishmanial activity against leishmania amazonensis promastigotes stage; type: functional
Leishmania amazonensis [6] = assay: Antileishmanial activity against leishmania amazonensis axenic amastigotes stage; type: functional

Compound | Activity (MCF7 [1]) [µM] | Ratio (MCF7 [2]) | Activity (Plasmodium falciparum [3]) [µM] | Activity (Plasmodium falciparum [4]) [µM] | Activity (Leishmania amazonensis [5]) [µM] | Activity (Leishmania amazonensis [6]) [µM]
C=C/C(C)=C/C[C@]1(C)[C@H](C)C[C@H](OC(=O)c2ccccc2)[C@@]23C(=C[C@H](OC(=O)C(C)C)C[C@@H]12)C(OC(C)=O)OC3OC(C)=O (some centres not stated) | 17.8 | 3.1 | 4.44 | 6.08 | >200 | >200
C=C/C(C)=C/C[C@]1(C)[C@H](C)C[C@H](O)[C@@]23C(=C[C@H](OC(=O)C(C)CC)C[C@@H]12)C(OC(C)=O)OC3OC(C)=O (some centres not stated) | 1.54 | 2.2 | 0.62 | 0.54 | 11.1 | 5.98
C=C/C(C)=C/C[C@]1(C)[C@H](C)C[C@H](O)[C@@]23C(=C[C@@H](OC(=O)C(C)CC)C[C@@H]12)C(OC(C)=O)OC3OC(C)=O (some centres not stated) | 0.85 | 1.3 | 0.57 | 0.59 | 11 | 10.5
CCCCCCCC/C=C\CCCCCC[C@@H]1C(=O)O[C@@H](C)[C@H]1O | 65.9 | 2.1 | 57.6 | 27.5 | 111 | 129
C=C/C(C)=C/C[C@]1(C)[C@H](C)C[C@H](OC)[C@@]23C(=C[C@H](OC(=O)C(C)CC)C[C@@H]12)C(OC(C)=O)OC3OC(C)=O (some centres not stated) | 4.38 | 6.8 | 0.58 | 0.66 | 10.9 | 47.4
C=C/C(C)=C/C[C@]1(C)[C@H](C)C[C@H](OC)[C@@]2(C=O)C(C=O)=C[C@H](OC(=O)C(C)CC)C[C@@H]12 (some centres not stated) | 9.6 | 2.7 | 6.04 | 3.79 | 50.9 | 30.3
C[C@@H]1[C@H](O)[C@@H](C)/C=C/C=C/C=C/C=C/C=C/C=C/C=C/[C@H](O[C@@H]2O[C@H](C)[C@@H](O)[C@H](N)[C@@H]2O)C[C@@H]2O[C@](O)(C[C@@H](O)C[C@@H](O)[C@H](O)CC[C@@H](O)C[C@@H](O)CC(=O)O[C@H]1C)C[C@H](O)[C@H]2C(=O)O [AMPHOTERICIN B] | – | – | – | – | 0.3 | 0.3
CCN(CC)CCCC(C)Nc1ccnc2cc(Cl)ccc12 (configuration not stated) [CHLOROQUINE] | – | – | 0.06 | 0.145 | – | –
COc1cccc2c1C(=O)c1c(O)c3c(c(O)c1C2=O)C[C@@](O)(C(=O)CO)C[C@@H]3O[C@H]1C[C@H](N)[C@H](O)[C@H](C)O1 [DOXORUBICIN] | 0.4 | – | – | – | – | –
C=C/C(C)=C/C[C@]1(C)[C@H](C)C[C@H](OC(=O)c2ccccc2)[C@@]23C(=C[C@H](OC(=O)C(C)CC)C[C@@H]12)C(OC(C)=O)OC3OC(C)=O (some centres not stated) | 27.3 | 4.6 | 4.66 | 5.35 | >200 | >200
